In series [1] the test system is Hepatitis C virus. Put plainly: Antiviral activity against HCV infected in human Huh-7 cells assessed as reduction in viral replication measured after 48 hrs by luciferase reporter gene assay. The series is classed as functional, organism-based, Hepacivirus hominis. Conditions: Huh-7, 48 h. The gist of the method:
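Replicon-bearing Huh7 cells seeded at 10,000/well and allowed to attach for 24 h at 37 °C. Triplicate biological wells then treated 48 h with compound in DMEM, 10% FBS, 0.5% DMSO final. Bright-Glo luminescence expressed relative to untreated cells. IC50 from a four-parameter logistic fit.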
A general note: In a reporter assay the amount or activity of a reporter protein is the signal.

The nature of series [2]: Toxicity in human Huh-7 cells assessed as reduction in cell viability measured after 96 hrs by celltiter-glo assay. The format is cell-based. The note with it: read-out: TC50.
Series [3] deals with HepG2. Put plainly: Cytotoxicity against human HepG2 cells assessed as reduction in cell viability measured after 96 hrs by celltiter-glo assay. The format is functional. Conditions: read-out: TC50 (the source's name).
The nature of series [4]: Cytotoxicity against HEK293 cells assessed as reduction in cell viability measured after 96 hrs by celltiter-glo assay. The series is classed as cell-based. The note with it: human, read-out: TC50.
Series [5] is described as follows: Cytotoxicity against human MCF7 cells assessed as reduction in cell viability measured after 96 hrs by celltiter-glo assay. Conditions: read-out: TC50. The series is classed as cell-based. For orientation: In ATP-based viability assays light output follows the ATP content of the culture.
A short description of series [6]: Cytotoxicity against human BXPC-3 cells assessed as reduction in cell viability measured after 96 hrs by celltiter-glo assay. Conditions: read-out: TC50. The format is cell-based.
For series [7], the system named is Hepatitis C virus. The series is described as follows: Antiviral activity against HCV infected in human Huh-7 cells assessed as reduction in viral replication at 25 to 1000 nM measured after 48 hrs in presence of cytidine by luciferase reporter gene assay. The format is functional, organism-based. Conditions: Hepacivirus hominis, dose 25-1000 nM. In a few lines:
(§1)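 Huh7 cells carrying an HCV luciferase replicon, grown in DMEM with 10% FBS and G418. Cells treated 48 h continuously with compound at 25–1,000 nM, either alone or together with 50 µM cytidine or 2′-deoxycytidine. Luciferase activity read in lysates. Three biological replicates, SD.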

For series [8], the system named is Hepatitis C virus. The series is described as follows: Antiviral activity against HCV infected in human Huh-7 cells assessed as reduction in viral replication at 25 to 1000 nM measured after 48 hrs in presence of deoxycytidine by luciferase reporter gene assay. The series is classed as functional, organism-based. Conditions: Hepacivirus hominis, dose 25-1000 nM. The gist of the method: as §1

Series [9] concerns Hepatitis C virus. Put plainly: Antiviral activity against HCV infected in human Huh-7 cells assessed as reduction in viral replication at 500 nM measured within 6 hrs by luciferase reporter gene assay. The format is functional, Hepacivirus hominis. Conditions: time hrs <=6. Also on record: scale not given: the % may be the effect or the level left. The gist of the method: (§2)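 Huh7 luciferase replicon cells treated with 500 nM compound or mock for up to 48 h. Cells were lysed at various times and the lysates snap-frozen in liquid nitrogen. All lysates were then assayed for luciferase together.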

Series [10] has as its system Hepatitis C virus. Put plainly: Antiviral activity against HCV infected in human Huh-7 cells assessed as reduction in viral replication preincubated for 2 hrs followed by replacement with fresh culture medium and measured after 46 hrs by luciferase reporter gene assay. The format is functional, organism-based, Hepacivirus hominis. The gist of the method:
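HCV luciferase-replicon Huh7 cells were seeded at 10,000 cells/well and allowed 24 h to attach. Three biological replicates were exposed to graded compound in DMEM/10% FBS/0.5% DMSO for 2 h only, then the medium was replaced with fresh growth medium for 46 h at 37 °C.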

Series [11] in a line: Cytotoxicity against human Huh-7 cells assessed as reduction in cell viability measured after 48 hrs in presence of ENT1 inhibitor NBTI […]. The format is cell-based. The note with it: with NBTI (ENT1 inhibitor; concentration not stated), read-out: TC50.
A short description of series [12]: Stability in pH 1 aqueous buffer assessed as parent compound remaining at 200 uM measured after 4 hrs by UV spectrophotometry. The series is classed as physicochemical. The note with it: read-out: Stabilty. The gist of the method:
(§3)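 Compound diluted to […] in aqueous buffers at pH 1.0, 2.0, 4.0, 6.0 or 8.0 and held 4 h at 40 °C. Intact prodrug separated by reverse-phase HPLC. 260 nm peak area after incubation compared with untreated prodrug, giving % remaining.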

Series [13] can be described thus: Stability in pH 2 aqueous buffer assessed as parent compound remaining at 200 uM measured after 4 hrs by UV spectrophotometry. The series is classed as physicochemical. The note with it: read-out: Stabilty. In a few lines: as §3
The nature of series [14]: Stability in pH 4 aqueous buffer assessed as parent compound remaining at 200 uM measured after 4 hrs by UV spectrophotometry. The format is physicochemical. Conditions: read-out: Stabilty. In a few lines: as §3
A short description of series [15]: Stability in pH 6 aqueous buffer assessed as parent compound remaining at 200 uM measured after 4 hrs by UV spectrophotometry. Conditions: read-out: Stabilty. The series is classed as physicochemical. The gist of the method: as §3
A short description of series [16]: Stability in pH 8 aqueous buffer assessed as parent compound remaining at 200 uM measured after 4 hrs by UV spectrophotometry. The series is classed as physicochemical. Conditions: read-out: Stabilty. The gist of the method: as §3
The subject of series [17] is Hepatitis C virus. The series is described as follows: Antiviral activity against HCV infected in human Huh-7 cells assessed as reduction in viral replication measured after 48 hrs in presence of human carboxylesterase 1/2 inhibitor benzil by luciferase reporter gene assay. The series is classed as functional, organism-based, Hepacivirus hominis. Conditions: Huh-7, 48 h. In a few lines: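 Huh7 cells carrying an HCV luciferase-reporter replicon, grown with 10% FBS and G418, were seeded at 10,000 cells/well and left 24 h to attach. Three biological replicates were treated with graded compound in DMEM/10% FBS/0.5% DMSO with benzil present, for 48 h at 37 °C. Bright-Glo luciferase was read, and IC50 came from a four-parameter logistic fit.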

Series [18] concerns Hepatitis C virus. The series is described as follows: Antiviral activity against HCV infected in human Huh-7 cells assessed as reduction in viral replication measured after 48 hrs in presence of esterase inhibitor bis-p-nitrophenyl phosphate by luciferase reporter gene assay. The note with it: Huh-7, 48 h. The format is functional, organism-based, Hepacivirus hominis.
Series [19] is described as follows: Ratio of IC50 for antiviral activity against HCV infected in human Huh-7 cells in presence of human carboxylesterase 1/2 inhibitor benzil to antiviral activity against HCV infected in human Huh-7 cells in absence of human carboxyesterases1/2 inhibitor benzil. The series is classed as functional, Hepacivirus hominis.
The nature of series [20]: Ratio of IC50 for antiviral activity against HCV infected in human Huh-7 cells in presence of esterase inhibitor bis-p-nitrophenyl phosphate to antiviral activity against HCV infected in human Huh-7 cells in absence of esterase inhibitor bis-p-nitrophenyl phosphate. The series is classed as functional, Hepacivirus hominis.
Series [21] in a line: Prodrug conversion assessed as human carboxylesterase 1/2-mediated gemcitabine release measured after 1 hr by HPLC analysis. The format is ADME.
Series [22] can be described thus: Cytotoxicity against human Huh-7 cells assessed as reduction in cell viability measured after 48 hrs by celltiter-glo assay. The format is cell-based. Conditions: read-out: TC50.
A short description of series [23]: Ratio of gemcitabine TC50 to test compound TC50 for cytotoxicity against human MCF7 cells assessed as reduction in cell viability. The series is classed as cell-based.
A short description of series [24]: Ratio of gemcitabine TC50 to test compound TC50 for cytotoxicity against human BXPC-3 cells assessed as reduction in cell viability. The series is classed as cell-based.
The subject of series [25] is Hepatitis C virus. The series is described as follows: Synergistic antiviral activity against HCV infected in human Huh-7 cells assessed as reduction in viral replication measured after 48 hrs in presence of NS5A inhibitor daclatasvir. by luciferase reporter gene assay. The series is classed as functional, organism-based. Conditions: Hepacivirus hominis. The gist of the method:
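Replicon Huh7 cells treated 48 h with compound across 0.001–10,000 nM, each series at a fixed daclatasvir level from 0.005–0.025 nM. Luciferase read as above. A, B and C from the fits gave compound IC50 at each daclatasvir concentration, and these were plotted on an isobologram.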

The subject of series [26] is Hepatitis C virus. The series is described as follows: Synergistic antiviral activity against HCV infected in human Huh-7 cells assessed as reduction in viral replication measured after 48 hrs in presence of NS5B inhibitor PSI-6130. by luciferase reporter gene assay. The format is functional, organism-based. The note with it: Hepacivirus hominis.
The subject of series [27] is Hepatitis C virus. The series is described as follows: Antiviral activity against HCV infected in human Huh-7 cells assessed as reduction in viral replication at 500 nM measured after 36 hrs by luciferase reporter gene assay. The series is classed as functional, organism-based. The note with it: Hepacivirus hominis. The gist of the method: as §2
For series [28], the system named is Hepatitis C virus. The series is described as follows: Antiviral activity against HCV infected in human Huh-7 cells assessed as reduction in viral replication at 500 nM measured after 24 to 30 hrs by luciferase reporter gene assay. The series is classed as functional, Hepacivirus hominis. Conditions: time 24-30 hrs. Also on record: scale not given: the % may be the effect or the level left. The gist of the method: as §2

Series [29] relates to Hepatitis C virus. Put plainly: Antiviral activity against HCV infected in human Huh-7 cells assessed as reduction in viral replication at 500 nM measured after 48 hrs by luciferase reporter gene assay. The series is classed as functional, organism-based. Conditions: Hepacivirus hominis. The gist of the method:
as §2

Series [30] deals with Hepatitis C virus. Put plainly: Ratio of IC50 for antiviral activity against HCV infected in human Huh-7 cells assessed as reduction in viral replication preincubated for 2 hrs followed by replacement with fresh culture medium and measured after 46 hrs by luciferase reporter gene assay to IC50 for antiviral activity against HCV infected in human Huh-7 cells assessed as reduction in viral replication measured after 48 hrs by …. The format is functional, Hepacivirus hominis.

Calls of active or inactive are those of the source. The calls are words filed in the database; no cut-off is given here.

The values below come from ChEMBL document CHEMBL4732148 (Eur J Med Chem, 2021).

On to `Nc1ccn([C@@H]2O[C@H](CO)[C@@H](O)C2(F)F)c(=O)n1` [GEMCITABINE], for which the IC50 came out at 58 nM in series [1] and 170 nM in series [10]. Besides, the CC50 at 96 h worked out at 3400 nM in [2], 560 nM in series [4], 67 nM in [5] and 2.9 nM in series [6]. For the same compound, in [3], the CC50 was 310 nM. Moreover, the outcome in [7] and in [8] was inactive. For the same compound, the Activity in series [9] stood at 50%. The CC50 at 48 h in [11] is more than 500000 nM. Moreover, the remaining at 4 h, 200 µM stood at 79% in [12]; 88% in [13]; 98% in series [14]; 100% in [15]; 100% in [16].
For `COc1cc(C(=O)Nc2ccn([C@@H]3O[C@H](CO)[C@@H](O)C3(F)F)c(=O)n2)cc(OC)c1OC`, the IC50 was found to be 49.3 nM in series [1], 125 nM in series [17], 81 nM in [18] and 2800 nM in [10]. Further, the “Ratio IC50” value in series [19] came out at 2.5; in series [20], 1.6; in [30], 56. Moreover, in series [21], the Drug metabolism result is “Metabolite_Detected”. Also, the CC50 at 48 h in series [22] worked out at 490000 nM; in series [11], 398000 nM. The CC50 at 96 h in series [2] worked out at 5100 nM; in series [4] it was 1300 nM; in series [5] it was 570 nM; in [6], 1800 nM. In addition, in series [3], the CC50 worked out at 1700 nM. Further, the selectivity ratio in [23] is not above 24; in series [24], not above 620. In addition, the outcome in series [7] and in series [8] was inactive. In addition, the result in [25], in series [26], in [27] and in series [29] was Active. Besides, the Activity in [28] is 50%. Besides, the remaining at 4 h, 200 µM in series [12] stood at 86%; in series [13] it was 87%; in series [14] it was 98.6%; in series [15], 99.5%; in [16], 82.7%.

By IC50 is commonly meant the midpoint of a concentration-inhibition curve.
